CCR6 antagonist – CCR6 (human) receptor antagonism; P51684; CHO-K1 CCR6 PathHunter beta-arrestin, luminescence, CCL20-stimulated; inhibition, % at 20 µM; hit rate 0.49% among 340,000; AID 493098;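 active = compounds whose inhibition of the agonist-driven luminescence signal at 20 µM reaches about 50%, limit read from the data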;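 note: cells stimulated with CCL20 at 14 nM final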
EBI2 antag – EBI2 (human) antagonism; inhibition, % at 5 µM; hit rate 0.81% among 360,000; P32249; EBI2 beta-arrestin recruitment, luminescence, 7a,25-OHC stimulated; in the data active = inhibition above about 38%;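 note: enzyme fragment complementation signal reports receptor beta-arrestin coupling in cells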
Target sequence (P32249 whole entry, looked up, the tested form may be a part): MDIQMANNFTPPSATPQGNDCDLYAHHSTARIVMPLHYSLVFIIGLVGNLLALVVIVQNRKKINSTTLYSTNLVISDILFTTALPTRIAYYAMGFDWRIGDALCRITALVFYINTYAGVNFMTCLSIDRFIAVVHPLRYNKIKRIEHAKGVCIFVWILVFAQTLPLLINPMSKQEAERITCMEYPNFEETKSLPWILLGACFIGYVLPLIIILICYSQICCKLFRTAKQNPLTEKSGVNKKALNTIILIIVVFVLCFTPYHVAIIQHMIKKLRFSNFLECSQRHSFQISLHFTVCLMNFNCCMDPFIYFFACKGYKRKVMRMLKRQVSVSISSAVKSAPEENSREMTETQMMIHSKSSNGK
CXCR6 block – inhibitors of human CXCR6 receptor; inhibition, % at 20 µM; AID 602244; hit rate 0.36% among 360,000; CHO-K1 PathHunter CXCR6 beta-arrestin, luminescence; in the data active = inhibition above about 34%, passing the limit was not always enough;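 note: antagonist mode with CXCL16 agonist at 10 nM final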
Target sequence (O00574 whole entry, looked up): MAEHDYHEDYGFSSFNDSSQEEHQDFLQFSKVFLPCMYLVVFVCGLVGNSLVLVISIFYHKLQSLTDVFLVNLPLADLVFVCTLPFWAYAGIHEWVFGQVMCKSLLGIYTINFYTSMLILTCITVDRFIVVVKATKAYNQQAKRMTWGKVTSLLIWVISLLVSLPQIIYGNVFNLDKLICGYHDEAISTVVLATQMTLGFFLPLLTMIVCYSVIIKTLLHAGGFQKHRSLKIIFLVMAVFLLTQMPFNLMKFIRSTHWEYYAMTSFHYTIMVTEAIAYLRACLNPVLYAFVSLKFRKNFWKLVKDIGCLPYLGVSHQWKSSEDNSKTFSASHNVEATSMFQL
APJ antagonist – blocks the human apelin receptor APJ | inhibition, % at 20 µM | P35414 | hit rate 0.32% among 330,000 | CHO-K1 APJ beta-arrestin complementation, luminescence;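 active = inhibition above about 40% at 20 µM, limit read from the data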;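 note: cells challenged with 10 nM apelin-13 agonist together with compound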
APJ ag – agonists of human APJ apelin receptor; P35414; CHO-K1 APJ PathHunter beta-arrestin, luminescence; 0% DMSO wells, 100% apelin; activation, % at 20 µM; hit rate 0.11% among 330,000; AID 2520;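 active = activation more than six SD over the plate average, tested at 20 µM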
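system = engineered CHO-K1 APJ arrestin reporter cells | input = 1000 cells per well | timing = overnight seeding, 90 min compound at 25 °C, 1 h detection | measured by = enzyme-fragment complementation luminescence | read-out = beta-arrestin recruitment to APJ as agonist activity, luminescent signal | control set = negative DMSO alone, positive Apelin-13 at 10 nM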
Of the large screens only hits and unclear results are named; the others gave an inactive call. Most compounds without a hit are left out; they make up all but 1.5% or so of the library.

COc1ncc(-c2ccc(N3C(c4ccsc4)=Cc4ccc(F)cc4C3CC(C)=O)cc2)cn1 (stereo not given)	none (no result: CCR6 antagonist, APJ antagonist, APJ ag)
Oc1ccc(/C=N/Nc2ccnc3cc(Cl)ccc23)c(O)c1	EBI2 antag 46
O=C(COC(=O)c1ccc(F)c(S(=O)(=O)N2CCOCC2)c1)NCc1ccc(Cl)cc1	none
COc1cc(OC)c(-c2c3cc(O)c(=O)cc-3oc3cc(O)c(O)cc23)cc1OC	CCR6 antagonist 64
O=C(Nc1ccccc1)Nc1nc(-c2ccccc2)cs1	none
CC(=O)c1ccc(N2CCN(C(=O)/C=C/c3cccs3)CC2)cc1	none
CCOC(=O)CN(C(=O)CSc1nnc(COc2ccc(OC)cc2)n1C)c1ccccc1	EBI2 antag 51.9
CC(C)C[C@H]1C(=O)N2CCC[C@H]2[C@]2(O)O[C@](NC(=O)[C@@H]3C=C4c5cccc6[nH]c(Br)c(c56)CC4N(C)C3)(C(C)C)C(=O)N12 (stereo not given in full)	EBI2 antag 89.3
COc1ccc(/C=N/OCC(=O)NC(c2ccccc2)c2ccccc2)c(OC)c1	none
CC(=O)N=C1C=CC(=CN(O)C(C)(C)Cc2ccccc2)C=C1	none
Cc1ccc2[nH]cc(CCNS(=O)(=O)c3ccc(F)cc3)c2c1	none
Cc1ccc(OCC(=O)NNC(=S)NC(=O)c2cccs2)c(C)c1	CCR6 antagonist 55.4
O=C(N/N=C/C(Br)=C\c1ccccc1)c1cccs1	none
O=C(NC(=S)Nc1ccc(C(=O)N2CCOCC2)cc1)c1ccc([N+](=O)[O-])cc1	CCR6 antagonist 63
COc1ccc(OC)c2sc(N(CCCN(C)C)C(=O)CCS(=O)(=O)c3ccccc3)nc12	CCR6 antagonist 70, EBI2 antag 54, CXCR6 block 62
C/C(=N\NC(=S)Nc1ccc(F)cc1)c1ccc2c(c1)OCCO2	CCR6 antagonist 58
Cc1ccc2nc(C)c(CN3CCN(c4ccc([N+](=O)[O-])cc4Cl)CC3)n2c1	EBI2 antag 46.9 (no result: CCR6 antagonist)
Cc1c(C(=O)NC(=S)Nc2ccc3c4c(cccc24)CC3)cccc1[N+](=O)[O-]	CCR6 antagonist 67
C[C@H](CO)N1C[C@H](C)[C@@H](CN(C)C(=O)Nc2ccccc2)Oc2ccc(NC(=O)Cn3cnnn3)cc2C1=O	none
COc1c(C)cc(C(O)c2ncc(-c3ccc(C(F)(F)F)cc3)[nH]2)cc1C (stereo not given)	none (no result: CCR6 antagonist, APJ antagonist, APJ ag)
O=C(NCc1cc2ccccc2[nH]1)C1CCC(=O)N(CC2CCCCC2)C1 (stereo not given)	none (no result: CCR6 antagonist, APJ antagonist, APJ ag)
Cc1cc(NCCCN2CCOCC2)n2ncc(-c3ccc(Cl)cc3)c2n1	none
C=C(C)COc1ccc(-c2nc(N)nc(C)c2Oc2ccccc2OC)c(O)c1	none
COc1cc2c(cc1OC)C(c1cccc([N+](=O)[O-])c1)NC(=O)C2 (stereo not given)	none
COc1ccc(N2CCN(C(=O)c3ccc(C)cc3)CC2)c([N+](=O)[O-])c1	none
COc1cc(/C=C(/C#N)C(=O)NCCc2c[nH]c3ccccc23)ccc1OCc1ccccc1F	CCR6 antagonist 57.9
CCn1cc(C(=O)NN)c(=O)c2cc(F)c(N3CCCCC3)cc21	none
Cc1ccc(OCCN2C(=O)C(=O)c3cc(C)ccc32)cc1	CCR6 antagonist 51.7
COc1cc(/C=C2\COC/C(=C\c3cc(OC)c(OC)c(OC)c3)C2=O)cc(OC)c1OC	CCR6 antagonist 55.3, EBI2 antag 44.8, CXCR6 block 38.7 (no result: APJ antagonist, APJ ag)
O=C(O)CCN1C(=O)/C(=C/c2ccc(-c3nc4ccccc4s3)o2)SC1=S	none
O=C(Nc1nnc(-c2cccs2)o1)c1cccc(C(F)(F)F)c1	CXCR6 block 43.8
CCOC(=O)CN1C(=O)S/C(=C/c2ccc(OC)c([N+](=O)[O-])c2)C1=O	none
Cc1cccc(C)c1-n1nnnc1C1c2ccccc2C(=O)N1CCCn1ccnc1 (stereo not given)	none (no result: CCR6 antagonist, APJ antagonist, APJ ag)
COc1ccccc1N=Nc1nc(-c2ccccc2)c(-c2ccccc2)[nH]1	CCR6 antagonist 67.1 (no result: APJ antagonist, APJ ag)
O=c1[nH]c(C2CCCN(S(=O)(=O)c3ccccc3)C2)nc2c1nnn2Cc1cccc(Cl)c1 (stereo not given)	none
CCOC(=O)c1c(S(=O)(=O)N2CCC(C)CC2)c(C)n(C)c1C	none
CCN1C/C(=C/c2cccc([N+](=O)[O-])c2)C(=O)/C(=C/c2cccc([N+](=O)[O-])c2)C1	CCR6 antagonist 61.7 (no result: APJ antagonist, APJ ag)
COc1ccc(C(=O)Nc2nc(C)cc(C)n2)cc1[N+](=O)[O-]	none
Cc1ccccc1-c1cc2nc(NCCOc3ccccc3Cl)n(C)c(=O)c2s1	none (no result: CCR6 antagonist, APJ antagonist, APJ ag)
O=C(c1ccccc1)N1CCN(Cc2ccc3c(c2)OCO3)CC1	none
CCCn1c(CNc2ccccc2O)nc2ccccc21	CCR6 antagonist 62.5
O=C(/C=C/c1cccs1)c1ccc(NC(=O)c2cccc(Br)c2)cc1	EBI2 antag 58.4
CC(C)C(=O)N1CCC2(CC1)Oc1ccc(F)cc1C(=O)C21CC(c2cccnc2)=NO1 (stereo not given)	none (no result: CCR6 antagonist, EBI2 antag, CXCR6 block)
O=c1oc(-c2cccc(Cl)c2)nc2c1cnn2-c1ccccc1	none
CCOc1ccc(C(=O)NC(=S)Nc2ccc(NC(=O)c3ccco3)c(C)c2)cc1[N+](=O)[O-]	CCR6 antagonist 50.3
Cc1cc(N/N=C/c2ccc(O)cc2O)nc(-n2nc(C)cc2C)n1	CCR6 antagonist 93.0, EBI2 antag 84.5, CXCR6 block 92.1 (no result: APJ antagonist, APJ ag)
COc1ccc(CNc2ccccc2)cc1Br	none
CC(C)c1ccccc1NC(=O)CN1C(=O)c2ccccc2C1=O	none
O=C(O)CCCN1C(=O)/C(=C/c2ccc(-c3nc4ccccc4s3)o2)SC1=S	EBI2 antag 53
CNC(=S)N/N=C/c1ccccc1Cl	none
COc1cc(/C=C/C(=O)Nc2ccc(S(=O)(=O)Nc3ncccn3)cc2)ccc1OCC#N	none (no result: APJ antagonist, APJ ag)
COc1ccccc1NC(=O)COc1ccc(/C=N/NC(=O)CSCc2cc(C)cc(C)c2)cc1	none
FC(F)(F)c1nnc(-c2ccccc2)nc1Oc1ccc(Cl)cc1Cl	CCR6 antagonist 56
N#C/C(=C(\O)Cc1ccccc1)c1nc2ccccc2[nH]1	none
CN1/C(=C/C=C/c2n(C)c3cc([N+](=O)[O-])c([N+](=O)[O-])cc3[n+]2C)C(C)(C)c2ccccc21	CXCR6 block 48 (no result: CCR6 antagonist, APJ antagonist, APJ ag)
CSc1ccc(C2=C/C(=C3/SC(=S)NC3=O)c3ccccc3O2)cc1	CCR6 antagonist 76, CXCR6 block 45 (no result: APJ antagonist, APJ ag)
O=C(CSC1=Nc2ccccc2C2CC=NN12)Nc1ccc2c(c1)OCO2 (stereo not given)	CCR6 antagonist 53.5 (no result: APJ antagonist, APJ ag)
CCCC(=O)Nc1nnc(S(=O)(=O)N(CC(C)C)c2ccccc2)s1	none
CCN(CC)CCC(=O)N1C/C(=C/c2ccccc2)C(=O)/C(=C\c2ccccc2)C1	CCR6 antagonist 65.5, EBI2 antag 52.2, CXCR6 block 62.4 (no result: APJ antagonist, APJ ag)
Cc1cc(Br)ccc1-n1[nH]c(C)c(C=Nc2cccc3nsnc23)c1=O	CCR6 antagonist 52
O=C1Nc2ccc(Br)cc2/C1=C/C(=O)c1ccccc1	EBI2 antag 79 (no result: CCR6 antagonist, APJ antagonist, APJ ag)
Cc1cc(C)c(Nc2cc(S(=O)(=O)O)c(N)c3c2C(=O)c2ccccc2C3=O)c(C)c1	CCR6 antagonist 54, CXCR6 block 39 (no result: APJ antagonist, APJ ag)
CC(=O)SC(C[N+](=O)[O-])c1cn(C(C)=O)c2ccccc12 (stereo not given)	CCR6 antagonist 75.9, CXCR6 block 54.8
Cc1ccc(OCC(=O)NC(=S)Nc2ccccn2)c(Br)c1	none
Nc1ccccc1Sc1nc2ccccc2[nH]1	EBI2 antag 64.3
COc1cc(OC)nc(Nc2nc(C(N)Cc3ccc(Cl)cc3)cs2)n1 (stereo not given)	none (no result: CCR6 antagonist, APJ antagonist, APJ ag)
